Measured values published in ChEMBL document CHEMBL1909548, “Ligustrazine derivatives. Part 5: design, synthesis and biological evaluation of novel ligustrazinyloxy-cinnamic acid derivatives as potent cardiovascular agents” (Eur J Med Chem, 2011).

Experiments:
[1] = Antiplatelet activity in rabbit platelet rich plasma assessed as inhibition rate of ADP-induced platelet aggregation at 200 uM after 5 mins by aggregometry; assay type: functional; details: Oryctolagus cuniculus
How it was run: (§1)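 Rabbit platelet-rich plasma obtained by centrifuging blood at 1000 rpm for 5 min. Platelet-poor plasma (3000 rpm, 15 min) served as the reference. Platelets were adjusted to 3×10¹¹/L. PRP was mixed with compound at final levels 400, 200, 100 or 50 and incubated at 37 °C for 5 min before aggregation was read. IC50 was derived by linear regression.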

[2] = Antiplatelet activity in rabbit platelet rich plasma assessed as inhibition rate of ADP-induced platelet aggregation at 100 uM after 5 mins by aggregometry; assay type: functional; details: Oryctolagus cuniculus; how it was run: as §1
[3] = Antiplatelet activity in rabbit platelet rich plasma assessed as inhibition rate of ADP-induced platelet aggregation at 50 uM after 5 mins by aggregometry; assay type: functional; details: Oryctolagus cuniculus; how it was run: as §1
[4] = Antiplatelet activity in rabbit platelet rich plasma assessed as inhibition of ADP-induced platelet aggregation after 5 mins by aggregometry; assay type: functional; details: Oryctolagus cuniculus; how it was run: as §1
ECV-304 [5] = assay: Protection against H2O2-induced toxicity in human ECV304 cells assessed as proliferation rate at 50 uM pretreated for 24 hrs before H2O2 challenge measured after 12 hrs by MTT assay; assay type: functional; details: read-out: Activity
How it was run: (§2)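 ECV-304 cells were seeded at 6×10³/well and grown to confluence. Cells were pretreated 24 h with compound in DMSO (final ≤0.05%), then given H2O2 (150) for 12 h at 37 °C, 5% CO2. MTT (5 mg/mL) was added for 4 h, formazan dissolved in DMSO, and A570 read. Proliferation rate = [OD(compd)−OD(H2O2)]/[OD(control)−OD(H2O2)]×100%. EC50 was calculated from proliferation rates by formula.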

ECV-304 [6] = assay: Protection against H2O2-induced toxicity in human ECV304 cells assessed as proliferation rate at 25 uM pretreated for 24 hrs before H2O2 challenge measured after 12 hrs by MTT assay; assay type: functional; details: read-out: Activity; how it was run: as §2
ECV-304 [7] = assay: Protection against H2O2-induced toxicity in human ECV304 cells assessed as proliferation rate at 12.5 uM pretreated for 24 hrs before H2O2 challenge measured after 12 hrs by MTT assay; assay type: functional; details: read-out: Activity; how it was run: as §2
ECV-304 [8] = assay: Protection against H2O2-induced toxicity in human ECV304 cells assessed as proliferation rate pretreated for 24 hrs before H2O2 challenge measured after 12 hrs by MTT assay; assay type: functional, cell-based; how it was run: as §2
[9] = Antiplatelet activity in rabbit platelet rich plasma assessed as inhibition rate of ADP-induced platelet aggregation at 400 uM after 5 mins by aggregometry; assay type: functional; details: Oryctolagus cuniculus; how it was run: as §1
ECV-304 [10] = assay: Protection against H2O2-induced toxicity in human ECV304 cells assessed as proliferation rate at 100 uM pretreated for 24 hrs before H2O2 challenge measured after 12 hrs by MTT assay; assay type: functional; details: read-out: Activity; how it was run: as §2

Row | SMILES | IC50 [4] | inhibition at 200 µM [1] | inhibition at 100 µM [2] | inhibition at 50 µM [3] | growth at 50 µM (ECV-304 [5]) | growth at 25 µM (ECV-304 [6]) | growth at 12.5 µM (ECV-304 [7]) | EC50 (ECV-304 [8]) | inhibition at 400 µM [9] | growth at 100 µM (ECV-304 [10])
1 | CCOC(=O)/C=C/c1cccc(OC)c1OCc1nc(C)c(C)nc1C | > 2000 µM | 12.5% | 10.5% | 6.97% | 16.6% | 58.7% | -92.5% | 3040 µM | 28.1% | 
2 | CCOC(=O)/C=C/c1cc(Br)c(OCc2nc(C)c(C)nc2C)c(Br)c1 | > 2000 µM | 16.3% | 10.7% | 6.77% | 66.1% | 57% | -130% | 1970 µM | 20.7% | 
3 | CCOC(=O)/C=C/c1ccc(OCc2nc(C)c(C)nc2C)c(O)c1 | 1380 µM | 25.7% | 23% | 13.9% | 10.3% | -8.45% | -18.7% | 139 µM | 41.8% | 37.3%
4 | CCOC(=O)/C=C/c1cc(Cl)ccc1OCc1nc(C)c(C)nc1C | > 2000 µM | 14.5% | 11.3% | 7.66% | -186% | -94.4% | -0.46% | 16900 µM | 18.7% | 
5 | Cc1nc(C)c(COc2ccc(/C=C/C(=O)O)cc2)nc1C | 1400 µM | 29% | 13.4% | 18.8% | 90.4% | 2.01% | -55% | 86 µM | 27.6% | 46.6%

The next molecules have a lower IC50 [4] than those just listed; values first:

Row | IC50 [4] | SMILES | inhibition at 200 µM [1] | inhibition at 100 µM [2] | inhibition at 50 µM [3] | growth at 50 µM (ECV-304 [5]) | growth at 25 µM (ECV-304 [6]) | growth at 12.5 µM (ECV-304 [7]) | EC50 (ECV-304 [8]) | inhibition at 400 µM [9] | growth at 100 µM (ECV-304 [10])
6 | 502 µM | CCOC(=O)/C=C/c1ccccc1OCc1nc(C)c(C)nc1C | 33.4% | 30.1% | 16.4% | 327% | -109% | -1.24% | 1540 µM | 48.1% | 
7 | 157 µM | COc1cc(/C=C/C(=O)O)ccc1OCc1nc(C)c(C)nc1C | 51.9% | 47% | 17.5% | -17.8% | -22.4% | -12.5% | 295 µM | 73.2% | -19.6%
8 | 54 µM | Cc1nc(C)c(COc2ccccc2/C=C/C(=O)O)nc1C | 70.2% | 62.3% | 46.1% | 237% | 370% | 183% | 499 µM | 76.8% | -34.6%
9 | 628 µM | CCOC(=O)/C=C/c1cccc(OCc2nc(C)c(C)nc2C)c1 | 34.8% | 29.4% | 14.5% | 278% | -180% | -1.52% | 4330 µM | 43% | 
10 | 631 µM | CCOC(=O)/C=C/c1cc(OC)c(OCc2nc(C)c(C)nc2C)c(OC)c1 | 38.5% | 35% | 31% | -94.2% | -81.9% | -31.1% | 2310 µM | 48.1% | -180%
11 | 522 µM | COc1cccc(/C=C/C(=O)O)c1OCc1nc(C)c(C)nc1C | 28.4% | 26.1% | 8.97% | 50.3% | -0.71% | -164% | 3590 µM | 47.6% | 
